The structures appear in SMILES notation. A value given as a limit tells only on which side of the number the result lay.

Assay [1] concerns the target T1, Gonadotropin-releasing hormone receptor (Homo sapiens, UniProt P30968).
T1 sequence (P30968 whole entry): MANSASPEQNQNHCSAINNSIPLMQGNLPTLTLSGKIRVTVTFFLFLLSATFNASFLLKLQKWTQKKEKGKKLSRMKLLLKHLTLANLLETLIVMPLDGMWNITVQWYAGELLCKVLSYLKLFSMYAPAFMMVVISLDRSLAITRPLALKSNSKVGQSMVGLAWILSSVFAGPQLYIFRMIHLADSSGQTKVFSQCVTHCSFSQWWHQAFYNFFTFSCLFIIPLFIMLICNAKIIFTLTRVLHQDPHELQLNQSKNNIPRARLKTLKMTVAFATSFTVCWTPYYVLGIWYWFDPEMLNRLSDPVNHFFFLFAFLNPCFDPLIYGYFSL
The assay can be described thus: In vitro binding affinity to human luteinizing hormone-releasing hormone (LHRH) receptor cloned in CHO cells. In kind it is cell-based.

The target in assay [2] is T2, Gonadotropin-releasing hormone receptor (Rattus norvegicus, UniProt P30969).
T2 sequence (P30969 whole entry): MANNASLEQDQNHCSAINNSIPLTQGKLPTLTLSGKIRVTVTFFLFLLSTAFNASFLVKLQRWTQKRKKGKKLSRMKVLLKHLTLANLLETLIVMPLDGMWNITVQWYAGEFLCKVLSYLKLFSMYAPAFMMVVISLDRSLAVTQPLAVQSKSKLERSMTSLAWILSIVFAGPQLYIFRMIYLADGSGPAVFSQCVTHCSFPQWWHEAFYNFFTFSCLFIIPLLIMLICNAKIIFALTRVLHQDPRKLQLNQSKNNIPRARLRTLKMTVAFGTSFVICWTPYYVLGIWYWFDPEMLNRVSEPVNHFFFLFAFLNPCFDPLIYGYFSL
Briefly: In vitro binding affinity to rat luteinizing hormone-releasing hormone (LHRH) receptor cloned in CHO cells. The class given is cell-based.

Assay [3] addresses Gonadotropin-releasing hormone receptor (Rattus norvegicus, UniProt P30969). Briefly: In vitro binding ability against Luteinizing hormone-releasing hormone release in rat pituitary cells. The class given is cell-based, Pituitary gland cell. Particulars: read-out: pA2 (converted). The essentials:
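Functional antagonism of LH release measured in cultured rat pituitary cells; potency expressed as pA2.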

The target in assay [4] is T1, Gonadotropin-releasing hormone receptor. Briefly: In vitro binding affinity was determined against human Luteinizing hormone-releasing hormone (LHRH) receptor cloned in CHO cells. The class given is cell-based.

Regarding `CC[C@H]1OC(=O)[C@H](C)[C@@H](OC(=O)N2CCN(C)C2=O)[C@H](C)[C@@H](OC2O[C@H](C)C[C@H](N(C)C(C)C)[C@H]2O)[C@@](C)(OC)C[C@@H](C)C(=O)[C@H](C)[C@H]2N(CCc3ccc(Cl)cc3)C(=O)O[C@]12C` (stereo partly drawn), the Ki is 4.68 µM in assay [1] and 1.23 µM in assay [2].

For the molecule `CC[C@H]1OC(=O)[C@H](C)[C@@H](OC(=O)N2C(=O)OC[C@@H]2C)[C@H](C)[C@@H](OC2O[C@H](C)C[C@H](N(C)C(C)C)[C@H]2O)[C@@](C)(OC)C[C@@H](C)C(=O)[C@H](C)[C@H]2N(CCc3ccc(Cl)cc3)C(=O)O[C@]12C` (stereo partly drawn), the Ki is 0.0186 µM in assay [1] and 0.00288 µM in assay [2].

Turning to `CC[C@H]1OC(=O)[C@H](C)[C@@H](OC(=O)N2C(=O)OC[C@H]2C)[C@H](C)[C@@H](OC2O[C@H](C)C[C@H](N(C)C(C)C)[C@H]2O)[C@@](C)(OC)C[C@@H](C)C(=O)[C@H](C)[C@H]2N(CCc3ccc(Cl)cc3)C(=O)O[C@]12C` (stereo partly drawn), the figures for the Ki in assay [1] and in assay [2] were 0.049 µM and 0.00525 µM, respectively.

On to `CC[C@H]1OC(=O)[C@H](C)[C@@H](O)[C@H](C)[C@@H](OC2O[C@H](C)C[C@H](N(C)C(C)C)[C@H]2O)[C@@](C)(OC)C[C@@H](C)C(=O)[C@H](C)[C@H]2N(CCc3ccc(Cl)cc3)C(=O)O[C@]12C` (stereo partly drawn), for which the Ki in assay [1] is 10 µM; in assay [2] it was 2.51 µM.

As to `CC[C@H]1OC(=O)[C@H](C)[C@@H](OC(=O)C2CCCC2)[C@H](C)[C@@H](OC2O[C@H](C)C[C@H](N(C)C(C)C)[C@H]2O)[C@@](C)(OC)C[C@@H](C)C(=O)[C@H](C)[C@H]2N(CCc3ccc(Cl)cc3)C(=O)O[C@]12C` (stereo partly drawn), the Ki in assay [1] is 0.631 µM; in assay [2], 0.0501 µM.

For `CC[C@H]1OC(=O)[C@H](C)[C@@H](OC(=O)N2C(=O)OC[C@@H]2C)[C@H](C)[C@@H](OC2O[C@H](C)C[C@H](N(C)C3CCCC3)[C@H]2O)[C@@](C)(OC)C[C@@H](C)C(=O)[C@H](C)[C@H]2N(CCc3ccc(Cl)cc3)C(=O)O[C@]12C` (stereo partly drawn), the Ki in assay [1] was 0.038 µM; in assay [2] it was 0.00117 µM.

In the case of `CC[C@H]1OC(=O)[C@H](C)[C@@H](OC(=O)N2C(=O)OC[C@@H]2C)[C@H](C)[C@@H](OC2O[C@H](C)C[C@H](N(C)C(C)C)[C@H]2O)[C@@](C)(OC)C[C@@H](C)C(=O)[C@H](C)[C@H]2N(CCc3ccc(Cl)c(Cl)c3)C(=O)O[C@]12C` (stereo partly drawn), the Ki in assay [1] was 0.0151 µM; in assay [2] it was 0.000234 µM. In addition, in assay [3], the Kb is 0.00178 µM.

For the molecule `CC[C@H]1COC(=O)N1C(=O)O[C@H]1[C@H](C)[C@@H](OC2O[C@H](C)C[C@H](N(C)C(C)C)[C@H]2O)[C@@](C)(OC)C[C@@H](C)C(=O)[C@H](C)[C@H]2N(CCc3ccc(Cl)cc3)C(=O)O[C@]2(C)[C@@H](CC)OC(=O)[C@@H]1C` (stereo partly drawn), the Ki in assay [1] is 0.0661 µM; in assay [2], 0.00631 µM.

Regarding `CC[C@H]1OC(=O)[C@H](C)[C@@H](OC(=O)N2CCOC2C)[C@H](C)[C@@H](OC2O[C@H](C)C[C@H](N(C)C(C)C)[C@H]2O)[C@@](C)(OC)C[C@@H](C)C(=O)[C@H](C)[C@H]2N(CCc3ccc(Cl)cc3)C(=O)O[C@]12C` (stereo partly drawn), the inhibition constant (Ki) is 0.794 µM in assay [1] and 0.12 µM in assay [2].

Take `CC[C@H]1OC(=O)[C@H](C)[C@@H](OC(=O)N2C(=O)OCC2(C)C)[C@H](C)[C@@H](OC2O[C@H](C)C[C@H](N(C)C(C)C)[C@H]2O)[C@@](C)(OC)C[C@@H](C)C(=O)[C@H](C)[C@H]2N(CCc3ccc(Cl)cc3)C(=O)O[C@]12C` (stereo partly drawn): the values for the Ki in assay [1] and in assay [2] were 0.0794 µM and 0.00891 µM, respectively.

`CC[C@H]1OC(=O)[C@H](C)[C@@H](OC(=O)N2CCNC2=O)[C@H](C)[C@@H](OC2O[C@H](C)C[C@H](N(C)C(C)C)[C@H]2O)[C@@](C)(OC)C[C@@H](C)C(=O)[C@H](C)[C@H]2N(CCc3ccc(Cl)cc3)C(=O)O[C@]12C` (stereo partly drawn): the Ki in assay [1] is 2.04 µM; in assay [2], 0.219 µM.

With `CCC1CN(C(=O)O[C@H]2[C@H](C)[C@@H](OC3O[C@H](C)C[C@H](N(C)C(C)C)[C@H]3O)[C@@](C)(OC)C[C@@H](C)C(=O)[C@H](C)[C@H]3N(CCc4ccc(Cl)cc4)C(=O)O[C@]3(C)[C@@H](CC)OC(=O)[C@@H]2C)C(=O)O1` (stereo partly drawn), the Ki in assay [1] was 0.562 µM; in assay [2], 0.0182 µM.

In the case of `CC[C@H]1OC(=O)[C@H](C)[C@@H](OC(=O)N2C(=O)OC[C@@H]2C)[C@H](C)[C@@H](OC2O[C@H](C)C[C@H](N(C)C3CCCC3)[C@H]2O)[C@@](C)(OC)C[C@@H](C)C(=O)[C@H](C)[C@H]2N(CCc3ccc(Cl)c(Cl)c3)C(=O)O[C@]12C` (stereo partly drawn), the inhibition constant Ki in assay [1] was 0.00562 µM; in assay [2], 0.000692 µM. Further, the Kb in assay [3] is 0.000135 µM.

Consider `CC[C@H]1OC(=O)[C@H](C)[C@@H](OC2C[C@@](C)(OC)[C@@H](O)[C@H](C)O2)[C@H](C)[C@@H](OC2O[C@H](C)C[C@H](N(C)C(C)C)[C@H]2O)[C@@](C)(OC)C[C@@H](C)C(=O)[C@H](C)[C@H]2N(CCc3ccc(Cl)cc3)C(=O)O[C@]12C` (stereo partly drawn), for which the results for the inhibition constant (Ki) in assay [1] and in assay [2] were 0.0224 µM and 0.00447 µM, respectively.

As for `CC[C@H]1OC(=O)[C@H](C)[C@@H](OC(=O)CC(C)C)[C@H](C)[C@@H](OC2O[C@H](C)C[C@H](N(C)C(C)C)[C@H]2O)[C@@](C)(OC)C[C@@H](C)C(=O)[C@H](C)[C@H]2N(CCc3ccc(Cl)cc3)C(=O)O[C@]12C` (stereo partly drawn), the results for the Ki in assay [1] and in assay [2] were 2.04 µM and 0.141 µM, respectively.

`CC[C@H]1OC(=O)[C@H](C)[C@@H](OC(=O)N2CC(C)OC2=O)[C@H](C)[C@@H](OC2O[C@H](C)C[C@H](N(C)C(C)C)[C@H]2O)[C@@](C)(OC)C[C@@H](C)C(=O)[C@H](C)[C@H]2N(CCc3ccc(Cl)cc3)C(=O)O[C@]12C` (stereo partly drawn): the values for the inhibition constant Ki in assay [1] and in assay [2] were 0.0363 µM and 0.00794 µM, respectively.

For `CC[C@H]1OC(=O)[C@H](C)[C@@H](OC(=O)N2CCCC2)[C@H](C)[C@@H](OC2O[C@H](C)C[C@H](N(C)C(C)C)[C@H]2O)[C@@](C)(OC)C[C@@H](C)C(=O)[C@H](C)[C@H]2N(CCc3ccc(Cl)cc3)C(=O)O[C@]12C` (stereo partly drawn), the inhibitory constant (Ki) in assay [1] was 1.62 µM; in assay [2], 0.112 µM.

Turning to `CC[C@H]1OC(=O)[C@H](C)[C@@H](OC(=O)C2CCOC2)[C@H](C)[C@@H](OC2O[C@H](C)C[C@H](N(C)C(C)C)[C@H]2O)[C@@](C)(OC)C[C@@H](C)C(=O)[C@H](C)[C@H]2N(CCc3ccc(Cl)cc3)C(=O)O[C@]12C` (stereo partly drawn), the Ki in assay [1] was 0.214 µM; in assay [2] it was 0.0141 µM.

Regarding `CC[C@H]1OC(=O)[C@H](C)[C@@H](OC(=O)N2C(=O)O[C@H](C)[C@@H]2C)[C@H](C)[C@@H](OC2O[C@H](C)C[C@H](N(C)C(C)C)[C@H]2O)[C@@](C)(OC)C[C@@H](C)C(=O)[C@H](C)[C@H]2N(CCc3ccc(Cl)cc3)C(=O)O[C@]12C` (stereo partly drawn), the “Log Ki” value in assay [1] (cho) is listed as < -7. Further, the Ki in assay [2] was 0.00288 µM.

For the molecule `CC[C@H]1OC(=O)[C@H](C)[C@@H](OC(=O)N2CCOCC2)[C@H](C)[C@@H](OC2O[C@H](C)C[C@H](N(C)C(C)C)[C@H]2O)[C@@](C)(OC)C[C@@H](C)C(=O)[C@H](C)[C@H]2N(CCc3ccc(Cl)cc3)C(=O)O[C@]12C` (stereo partly drawn), the Ki in assay [1] is 5.62 µM; in assay [2] it was 0.427 µM.

`CC[C@H]1OC(=O)[C@H](C)[C@@H](OC(=O)N2C(=O)OC[C@H]2CC(C)C)[C@H](C)[C@@H](OC2O[C@H](C)C[C@H](N(C)C(C)C)[C@H]2O)[C@@](C)(OC)C[C@@H](C)C(=O)[C@H](C)[C@H]2N(CCc3ccc(Cl)cc3)C(=O)O[C@]12C` (stereo partly drawn): the results for the Ki in assay [1] and in assay [2] were 0.275 µM and 0.692 µM, respectively.

In assay [4], `CC[C@H]1OC(=O)[C@H](C)[C@@H](OC(=O)N2CCOC2)[C@H](C)[C@@H](OC2O[C@H](C)C[C@H](N(C)C(C)C)[C@H]2O)[C@@](C)(OC)C[C@@H](C)C(=O)[C@H](C)[C@H]2N(CCc3ccc(Cl)cc3)C(=O)O[C@]12C` (stereo partly drawn) had an inhibition constant (Ki) of 0.2 µM.

With `CC[C@H]1OC(=O)[C@H](C)[C@@H](OC(=O)N2C(=O)OC[C@@H]2C)[C@H](C)[C@@H](O[C@@H]2O[C@H](C)C[C@H](N(C)CC3CC3)[C@H]2O)[C@@](C)(OC)C[C@@H](C)C(=O)[C@H](C)[C@H]2N(CCc3ccc(Cl)c(Cl)c3)C(=O)O[C@]12C`, the values for the inhibitory constant (Ki) in assay [1] and in assay [2] were 0.00186 µM and 0.000676 µM, respectively. For the same molecule, the Kb in assay [3] is 0.00174 µM.

`CC[C@H]1OC(=O)[C@H](C)[C@@H](OC(=O)N2C(=O)OC[C@@H]2C)[C@H](C)[C@@H](OC2O[C@H](C)C[C@H](N(C)CC3CC3)[C@H]2O)[C@@](C)(OC)C[C@@H](C)C(=O)[C@H](C)[C@H]2N(CCc3ccc(F)c(Cl)c3)C(=O)O[C@]12C` (stereo partly drawn): the Ki in assay [1] is 0.000331 µM; in assay [2], 0.000107 µM. The Kb in assay [3] is 0.000479 µM.

Take `CC[C@H]1OC(=O)[C@H](C)[C@@H](OC(=O)N2CCOC2=O)[C@H](C)[C@@H](OC2O[C@H](C)C[C@H](N(C)C(C)C)[C@H]2O)[C@@](C)(OC)C[C@@H](C)C(=O)[C@H](C)[C@H]2N(CCc3ccc(Cl)cc3)C(=O)O[C@]12C` (stereo partly drawn): the inhibition constant Ki is 0.115 µM in assay [1] and 0.00214 µM in assay [2].

As a reminder, the Ki is a dissociation constant, usually derived from enzyme kinetics or from competition with a known ligand. The low end stands for a stronger hold on the target, the high end for a looser hold on the target.

The values are drawn from ChEMBL document CHEMBL1148475, “Nonpeptide luteinizing hormone-releasing hormone antagonists derived from erythromycin A: design, synthesis, and biological activity of cladinose replacement analogues” (J Med Chem, 2004).
